# Data as given in ChEMBL document CHEMBL1153915, “[18F]FEAC and [18F]FEDAC: Two novel positron emission tomography ligands for peripheral-type benzodiazepine receptor in the brain” (Bioorg Med Chem Lett, 2009).
# Experiments:
# Translocator protein [1] = target: T1, Translocator protein (Rattus norvegicus, UniProt P16257); test: Displacement of [11C]DAA1106 from PBR receptor in rat brain membrane; type: cell membranes
# [2] = Displacement of [11C]flumazenil from CBR receptor in rat brain membrane; type: cell membranes
# Outline: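 Competition against [11C]flumazenil binding in rat brain homogenate; Ki derived; mean ± SD from duplicate homogenates.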
# [3] = Distribution coefficient, log D in octanol/phosphate buffer at pH 7.4 by shaking flask method; type: physicochemical
# Translocator protein [4] = target: T1, Translocator protein; test: Displacement of [11C]PK11195 from PBR receptor in rat brain membrane; type: cell membranes
# Striatum [5] = test: Drug uptake in kainic acid-lesioned Sprague-Dawley rat striatum assessed as standardized uptake value; type: ADME, tissue-based; conditions: in vivo
# Outline: (§1)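 Dynamic small-animal PET of [18F]-labelled ligand in neuroinflammatory rats (n = 4). Striatal time-activity curves are expressed as SUV = (radioactivity per cm3 tissue / injected radioactivity) × g body weight, as mean ± SD.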
# Striatum [6] = test: Drug uptake in non-lesioned Sprague-Dawley rat striatum assessed as standardized uptake value; type: ADME, tissue-based; conditions: in vivo; outline: as §1
# Striatum [7] = test: Ratio of drug uptake in kainic acid-lesioned to non-lesioned Sprague-Dawley rat striatum after 10 to 20 mins; type: ADME, tissue-based; conditions: in vivo
# Outline: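 From small-animal PET time-activity curves in neuroinflammatory rats (n = 4), the radioactivity in the lesioned striatum is divided by that in the non-lesioned striatum over the scan, and the maximum ratio is taken.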
# T1 sequence (P16257 whole entry, looked up): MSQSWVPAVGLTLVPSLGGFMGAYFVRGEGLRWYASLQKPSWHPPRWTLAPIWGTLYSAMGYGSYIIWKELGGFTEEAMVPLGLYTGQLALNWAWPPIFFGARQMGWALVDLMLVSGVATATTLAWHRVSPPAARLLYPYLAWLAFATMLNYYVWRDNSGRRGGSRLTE
Ki (Translocator protein [1]) [nM],Ki [2] [nM],logD [3],Ki (Translocator protein [4]) [nM],SUV (Striatum [5]),SUV (Striatum [6]),Ratio (Striatum [7]),Structure (SMILES)
0.08,> 1000,3.8,,,,,COc1ccc(OCCF)c(CN(C(C)=O)c2cc(F)ccc2Oc2ccccc2)c1
,> 8400,3.1,0.51,,,,Cn1c(=O)n(CC(=O)N(CCF)Cc2ccccc2)c2nc(-c3ccccc3)ncc21
,,,,1.5,1.3,,COc1ccc(OCC[18F])c(CN(C(C)=O)c2cc(F)ccc2Oc2ccccc2)c1
,,,,1.6,0.9,2.5,CN(Cc1ccccc1)C(=O)Cn1c(=O)n(CC[18F])c2cnc(-c3ccccc3)nc21

# Second part, the compound before the results:
Structure (SMILES),Ki (Translocator protein [1]) [nM],Ki [2] [nM],logD [3],Ki (Translocator protein [4]) [nM],SUV (Striatum [5]),SUV (Striatum [6]),Ratio (Striatum [7])
CN(Cc1ccccc1)C(=O)Cn1c(=O)n(CCF)c2cnc(-c3ccccc3)nc21,,8400,3.2,1.34,,,
CCN(Cc1ccccc1)C(=O)Cn1c(=O)n(CC[18F])c2cnc(-c3ccccc3)nc21,,,,,1.2,0.8,2.5
CCN(Cc1ccccc1)C(=O)Cn1c(=O)n(C)c2cnc(-c3ccccc3)nc21,,> 8400,3.3,0.2,,,
CCN(Cc1ccccc1)C(=O)Cn1c(=O)n(CCF)c2cnc(-c3ccccc3)nc21,,> 8400,3.6,0.49,,,
CCC(C)N(C)C(=O)c1cc2ccccc2c(-c2ccccc2Cl)n1 (stereo not given) [PK-11195],,> 8400,3.7,,,,
